Results from ChEMBL document CHEMBL3792375, “Strategies for improving the solubility and metabolic stability of griseofulvin analogues” (Eur J Med Chem, 2016).
In brackets after ≈: the same amount, converted by molar mass.

How the values were obtained:
MDA-MB-231 = assay: Cytotoxicity against human MDA-MB-231 cells assessed as reduction in cell viability after 72 hrs by celltiter Glo assay; type: functional, cell-based; settings: MDA-MB-231, 72 h
Outline: (§1)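 Antiproliferative IC50 was determined against viable cells using a luminescent ATP read-out.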

[1] = Half life in mouse liver microsomes by HPLC analysis in presence of NADPH; type: ADME
Outline: (§2)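 Male mouse or rat liver microsomes. Each run was done in triplicate, with a matching control that had no cofactor added. Samples were taken at set times, and the remaining non-degraded compound was quantified by analytical HPLC peak area. Half-life was calculated from linear plots.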

[2] = Thermodynamic solubility in PBS buffer at 1 mg after 12 hrs by HPLC analysis; type: physicochemical; settings: read-out: Therm_solubility
Outline: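 Solubility was measured in PBS, with the dissolved compound quantified by HPLC. The HPLC setup has a lower detection limit.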

U2OS = assay: Cytotoxicity against human U2OS cells assessed as reduction in cell viability after 72 hrs by celltiter Glo assay; type: functional, cell-based; outline: as §1
[3] = Half life in rat liver microsomes by HPLC analysis in presence of NADPH; type: ADME; outline: as §2
Liver = assay: Drug metabolism in mouse liver microsomes assessed as position 4/6 CH3 cleavage by LC-MS analysis; type: ADME
Liver microsome = assay: Drug metabolism in rat liver microsomes assessed as position 4/6 CH3 cleavage by LC-MS analysis; type: ADME
HeLa = assay: Cytotoxicity against human HeLa cells assessed as reduction in cell viability after 24 hrs by MTT assay; type: functional, cell-based
[4] = Cytotoxicity against human SCC114 cells assessed as reduction in cell viability after 24 hrs by MTT assay; type: functional, cell-based; settings: SCC114, 24 h

SMILES | half-life [1] [min] | solubility thermodynamic at 12 h [2] [µg/mL] | half-life [3] [min] | Drug metabolism (Liver) | Drug metabolism (Liver microsome) | IC50 (MDA-MB-231) [µM] | IC50 (U2OS) [µM] | IC50 (HeLa) [µM] | IC50 [4] [µM]
COc1cc(OC)c2c(c1Cl)O[C@]1(C2=O)C(OCc2ccccc2)=C/C(=N\OCC(=O)O)C[C@H]1C | 339 | > 1000 | 449 |  |  | 10.1 | 14.1 |  | 
COc1cc(OC)c2c(c1Cl)O[C@]1(C2=O)C(OCc2ccccc2)=C/C(=N\O)C[C@H]1C | 45 | 3 (≈ 6.76 µM) | 57 |  |  | 1.29 | 1.61 |  | 
COc1cc(OC(F)F)c(Cl)c2c1C(=O)[C@@]1(O2)C(OCc2ccccc2)=CC(=O)C[C@H]1C | 31 | < 0.3 | 53 |  |  | 5.34 | 5.56 |  | 
COc1cc(OC(F)F)c2c(c1Cl)O[C@]1(C2=O)C(OCc2ccccc2)=CC(=O)C[C@H]1C | 11 | < 0.3 | 26 |  |  | 11.8 | 14.3 |  | 

The next lines start with results.

half-life [1] [min] | solubility thermodynamic at 12 h [2] [µg/mL] | half-life [3] [min] | Drug metabolism (Liver) | Drug metabolism (Liver microsome) | SMILES | IC50 (MDA-MB-231) [µM] | IC50 (U2OS) [µM] | IC50 (HeLa) [µM] | IC50 [4] [µM]
27 | 0.3 (≈ 0.7 µM) | 60 |  |  | COc1cc(OC)c2c(c1Cl)O[C@]1(C2=O)C(OCc2ccccc2)=CC(=O)C[C@H]1C | 1.62 | 1.45 |  | 
 |  |  | metabolite_detected | metabolite_detected | [2H]C([2H])([2H])OC1=CC(=O)C[C@@H](C)[C@]12Oc1c(Cl)c(OC)cc(OC)c1C2=O |  |  |  | 
37 | 7.7 (≈ 21.8 µM) | 58 |  |  | COC1=CC(=O)C[C@@H](C)[C@]12Oc1c(Cl)c(OC)cc(OC)c1C2=O [GRISEOFULVIN] | 25.3 | 22.4 | 75 | 35
